pIC50: −log10 of the molar value. Where two headings read alike, the source gives them in different places.
What was measured:
[1] = Part II multiple ascending-dose pharmacokinetics; format: in vivo, human; details: part II, N 6; for CL / V z/F_obs / t ½ / λz / AUCt / AUC∞ / Accumulation Index / C max: mean ± SD; for t max: mean (range) per footnote
In short: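 Four panels of eight (six drug, two placebo) were dosed orally, fasted, with 100, 150, 200 or 300 mg on Days 1, 3 and 5. Blood was taken pre-dose and at 0.5–36 h after the Day 1 and Day 5 doses, pre-dose and 12, 24 and 36 h after Day 3, and 48 and 72 h after Day 5. Diluted-blood LC-MS/MS (LLOQ 2 ng/mL). Accumulation index was derived.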

[2] = Part I safety assessment; format: in vivo, human
In short: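 Safety monitored under ICH-GCP in each part (single 10–300 mg; alternate-day 100–300 mg; 150 mg fasted/fed crossover). Assessments: adverse events coded with MedDRA version 18.0, clinical examinations, frequent vital signs, 12-lead ECGs, clinical laboratory tests, and continuous ECG for 24 h post-dose in parts I and II. Post-dose vs baseline compared by paired two-sided t test, α = 0.05.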

[3] = tested on: hemoglobin levels; details: cited from earlier work
[4] = mice, oral route; cited from earlier work
[5] = beagle dogs, oral route; cited from earlier work
[6] = Part III sex and food effect pharmacokinetics; format: in vivo, human; details: for AUCt / AUC∞ / C max / CL/F_obs / HL_Lambda_z (terminal half-life) / V z/F_obs / λz: part III, single oral 150 mg, n = 10, mean ± SD
In short: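 Open-label crossover at a single 150 mg oral dose, with at least 14 days washout and an overnight fast of at least 10 h before each dose. Period I: 12 subjects (6 men, 6 women), fasted. Period II: 10 subjects (5 men, 5 women) given a high-fat, roughly 800–1000 calorie breakfast 30 min pre-dose. Drug measured in diluted blood by LC-MS/MS (2–5000 ng/mL). Food effect tested by two-sided t test, α = 0.05.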

[7] = tested on: serum erythropoietin (EPO), hemoglobin, hematocrit, reticulocyte count; experiment: Part III pharmacodynamics; format: in vivo, human; details: single 150 mg
In short: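 Serum EPO, hemoglobin, hematocrit and reticulocyte count were measured in blood taken before and after oral dosing. Regimens: part I single fasted doses 10–300 mg vs placebo; part II 100–300 mg on Days 1, 3, 5 vs placebo; part III single 150 mg, fasted vs fed, men and women. EPO expressed baseline-corrected. Post-dose vs baseline compared by paired two-sided t test, α = 0.05.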

[8] = target: PHD enzyme; details: read-out: concentration of drug producing 50% inhibition [IC50]; HepG2 cells, HIF stabilization; cited from earlier work
[9] = 200 mg oral on Days 1, 3, 5, Day 5
[10] = 300 mg oral on Days 1, 3, 5, Day 1
[11] = 300 mg oral on Days 1, 3, 5, Day 5

In the case of `O=C(O)CNC(=O)c1c(O)c2ccccc2n(OCC2CC2)c1=O` [ZYAN1], the CL [1, 9] was 2758.333 ± 677.108 mL/h, the V z/F_obs [1, 9] was 36,889.057 ± 5339.335 mL and the “t ½” value [1, 9] was 9.534 ± 1.467 h. The λz [1, 9] was 0.074 ± 0.012 h⁻¹, the t max [1, 10] was 3.00 (1.50–3.500) h and the AUCt [1, 10] was 118,269.238 ± 28,910.037 h·ng/mL. For the same compound, the “AUC∞” value [1, 10] was 123,020.455 ± 32,873.290 h·ng/mL, the “Accumulation Index” value [1, 10] was 1.017 ± 0.011 and the C max [1, 10] was 19,286.667 ± 4086.434 ng/mL. The CL [1, 10] was 2608.681 ± 641.704 mL/h, the V z/F_obs [1, 10] was 29,476.605 ± 6045.099 mL and the “t ½” value [1, 10] was 7.968 ± 1.106 h. For the same compound, the λz [1, 10] was 0.088 ± 0.011 h⁻¹, the t max [1, 11] was 1.75 (1.00–2.00) h and the AUCt [1, 11] was 105,472.355 ± 19,487.237 h·ng/mL. The “AUC∞” value [1, 11] was 105,772.678 ± 19,542.028 h·ng/mL, the “Accumulation Index” value [1, 11] was 1.033 ± 0.022 and the C max [1, 11] was 16,450.000 ± 3422.484 ng/mL. For the same compound, the CL [1, 11] was 2992.073 ± 697.789 mL/h, the V z/F_obs [1, 11] was 41,797.611 ± 17,743.925 mL and the “t ½” value [1, 11] was 9.445 ± 1.819 h. For the same compound, the λz [1, 11] was 0.076 ± 0.015 h⁻¹, the “Adverse events (Test)” value ([2]; SAD 25 mg panel) was “Rhinorrhea, right lower wisdom tooth pain, sore throat” and the “Adverse events (Test)” value ([2]; SAD 50 mg panel) was “Dizziness, headache, chest pain, Diarrhea, upper respiratory tract infection”. For the same compound, the “Adverse events (Test)” value ([2]; SAD 100 mg panel) was “Dizziness, headache, lethargy, nausea, throat irritation, increase in AST, hyperkalemia”, the “Adverse events (Test)” value ([2]; SAD 200 mg panel) was “Back pain” and the “drug-related serious adverse events” value ([2]; all study parts) was “No drug-related serious adverse events were reported”. The “severity of AEs possibly related to study treatment” value ([2]; part I) was “grade 1”, the “subjects with AEs possibly related to study treatment” value ([2]; part I, nine AEs in six subjects, placebo 21%) was 14% and the tolerability ([2]; single and multiple oral ascending doses) was “well-tolerated”. The “effective dose for inducing hematopoiesis” value ([3]; alternate dosing pattern for a week) was 15 mg/kg, the “erythropoiesis / hemoglobin levels” value ([3]; repeated dose model, nephrectomized rats and mice) was “robust increase in erythropoiesis, resulting in normalization of hemoglobin levels” and the “tolerated dose, single-dose study” value [4] was “up to 300 mg/kg”. For the same compound, the “tolerated dose, single-dose study” value [5] was “up to 75 mg/kg”, the “decrease of C max by ingestion of food” value ([6]; fed vs fasting, single 150 mg) was 2.39 times and the AUCt ([6]; Fasting) was 71,331.577 ± 25,663.234 h·ng/mL. The “AUC∞” value ([6]; Fasting) was 71,696.758 ± 25,837.440 h·ng/mL, the C max ([6]; Fasting) was 10,352.800 ± 3076.528 ng/mL and the CL/F_obs ([6]; Fasting) was 2479.865 ± 1333.719 mL/h. For the same compound, the “HL_Lambda_z (terminal half-life)” value ([6]; Fasting) was 11.048 ± 3.378 h, the “V z/F_obs” value ([6]; Fasting) was 37,927.046 ± 18,082.141 mL and the λz ([6]; Fasting) was 0.067 ± 0.015 h⁻¹. For the same compound, the AUCt ([6]; Fed (high-fat breakfast)) was 59,005.375 ± 16,846.249 h·ng/mL, the “AUC∞” value ([6]; Fed (high-fat breakfast)) was 59,561.279 ± 17,228.977 h·ng/mL and the C max ([6]; Fed (high-fat breakfast)) was 4322.000 ± 1317.961 ng/mL. The CL/F_obs ([6]; Fed (high-fat breakfast)) was 2801.105 ± 1109.706 mL/h, the “HL_Lambda_z (terminal half-life)” value ([6]; Fed (high-fat breakfast)) was 11.328 ± 3.691 h and the “V z/F_obs” value ([6]; Fed (high-fat breakfast)) was 45,070.176 ± 19,928.748 mL. The λz ([6]; Fed (high-fat breakfast)) was 0.066 ± 0.017 h⁻¹, the “AUC values, fed vs fasting” value ([6]; single 150 mg) was “decreased” and the “mean C max, male vs female subjects” value ([6]; single 150 mg) was “not statistically significant”. The “mean t ½, fed vs. fasted” value ([6]; single 150 mg) was “similar”, the “exposure, female vs male subjects” value ([6]; single 150 mg, small group, qualitative) was “female subjects had a higher exposure than males” and the “mean serum EPO concentrations, fasted vs fed” value [7] was “no apparent difference”. For the same compound, the “mean serum EPO concentrations, male vs female subjects” value ([7]; fasted or fed) was “no apparent difference” and the pIC50 [8] was 4.95.
